Assay results reported in ChEMBL document CHEMBL1140035, “4"-Benzoylureido-TSAO derivatives as potent and selective non-nucleoside HCMV inhibitors. Structure-activity relationship and mechanism of antiviral action” (J Med Chem, 2008).
Values after ≈ are worked out from the molar mass of the structure shown. Active and inactive are the calls of the source. The calls are words filed in the database; no cut-off is given here.

How the values were obtained:
Human betaherpesvirus 5 [1] = assay: Antiviral activity against HCMV Davis in HEL cells assessed as reduction of virus-induced cytopathogenicity after 7 days; format: functional, organism-based; conditions: Human betaherpesvirus 5, Davis, 168 h
Outline: (§1)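 Confluent HEL fibroblasts were infected with strain AD-169 or Davis at 100 PFU/well. After 2 h, residual virus was removed and medium with serial compound concentrations was added, in duplicate. Plates were held 7 days at 37 °C, fixed with ethanol, and scored microscopically for virus-induced cytopathicity. EC50 is the concentration reducing cytopathicity by 50%.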

[2] = Cytotoxicity against HEL cells assessed as reduction in cell growth after 3 days; format: cell-based; conditions: human
Outline: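 HEL cells were seeded at 5 × 10³ cells/well and allowed to proliferate for 24 h. Compound-containing medium was then added at several concentrations for 3 days at 37 °C. Cells were counted with a Coulter counter. CC50, the concentration reducing cell growth by 50% versus untreated controls, was read from plots of cell number (% of control) against concentration.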

[3] = Cytotoxicity against HEL cells assessed as alteration in cell morphology after 3 days; format: cell-based; conditions: human
Outline: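 Minimum cytotoxic concentration: the lowest compound concentration causing a microscopically detectable alteration of HEL cell morphology.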

Human betaherpesvirus 5 [4] = assay: Antiviral activity against HCMV AD169 in HEL cells assessed as reduction of virus-induced cytopathogenicity after 7 days; format: functional, organism-based; conditions: Human betaherpesvirus 5, AD169, HEL, 168 h; outline: as §1
Human betaherpesvirus 5 [5] = assay: Antiviral activity against ganciclovir-resistant HCMV with DNA polymerase mutant in HEL cells assessed as reduction of virus-induced cytopathogenicity; format: functional, organism-based; conditions: Human betaherpesvirus 5, HEL
Outline: (§2)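 Resistant mutants raised in vitro by serial passage of HCMV AD-169 under rising drug concentrations. Confluent HEL fibroblasts infected at 100 PFU/well for 2 h, then the inoculum was removed. Cells were kept with serial compound concentrations in duplicate for 7 days at 37 °C. After ethanol fixation, cytopathicity was scored microscopically. EC50 is the concentration halving virus-induced cytopathicity.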

Human betaherpesvirus 5 [6] = assay: Antiviral activity against HCMV 521 with […] and DNA polymerase mutation in HEL cells assessed as reduction of virus-induced cytopathogenicity; format: functional, organism-based; conditions: Human betaherpesvirus 5, HEL
Outline: (§3)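 Drug-resistant HCMV clinical isolates from immunocompromised patients, carrying UL97 and/or DNA polymerase mutations. Confluent HEL fibroblasts infected at 100 PFU/well for 2 h, then residual virus was removed. Medium with serial compound concentrations added in duplicate for 7 days at 37 °C. After ethanol fixation, cytopathicity was scored microscopically. EC50 is the concentration reducing cytopathicity by 50%.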

Human betaherpesvirus 5 [7] = assay: Antiviral activity against (S)-3-hydroxy-2-phosphonomethoxypropyl cytosine-resistant HCMV with DNA polymerase mutant in HEL cells assessed as reduction of virus-induced cytopathogenicity; format: functional, organism-based; conditions: Human betaherpesvirus 5, HEL; outline: as §2
Human betaherpesvirus 5 [8] = assay: Antiviral activity against foscarnet-resistant HCMV with DNA polymerase mutant in HEL cells assessed as reduction of virus-induced cytopathogenicity; format: functional, organism-based; conditions: Human betaherpesvirus 5, HEL; outline: as §2
Human betaherpesvirus 5 [9] = assay: Antiviral activity against HCMV 530 with […] and DNA polymerase mutation in HEL cells assessed as reduction of virus-induced cytopathogenicity; format: functional, organism-based; conditions: Human betaherpesvirus 5, HEL; outline: as §3
Human betaherpesvirus 5 [10] = assay: Antiviral activity against acyclovir-resistant HCMV with DNA polymerase mutant in HEL cells assessed as reduction of virus-induced cytopathogenicity; format: functional, organism-based; conditions: Human betaherpesvirus 5, HEL; outline: as §2
Human betaherpesvirus 5 [11] = assay: Antiviral activity against (S)-3-hydroxy-2-phosphonomethoxypropyl adenine-resistant HCMV with DNA polymerase mutant in HEL cells assessed as reduction of virus-induced cytopathogenicity; format: functional, organism-based; conditions: Human betaherpesvirus 5, HEL; outline: as §2
Human betaherpesvirus 5 [12] = assay: Antiviral activity against HCMV 6 with […] mutation in HEL cells assessed as reduction of virus-induced cytopathogenicity; format: functional, organism-based; conditions: Human betaherpesvirus 5, HEL; outline: as §3
Human betaherpesvirus 5 [13] = assay: Antiviral activity against HCMV in HEL cells assessed as reduction of virus-induced cytopathogenicity administered at 56 hrs post infection; format: functional, organism-based
Outline: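 Time-of-addition: confluent HEL cultures were infected with about 100 PFU/well of HCMV Davis. Compound dilutions were added at 0 h or at later time points post infection, with one plate set per time point. Seven days after infection, plates were ethanol-fixed and Giemsa-stained. Antiviral effect was scored microscopically and EC50 calculated.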

EC50 (Human betaherpesvirus 5 [1]) [µM] | EC50 (Human betaherpesvirus 5 [4]) [µM] | SMILES | CC50 at 72 h [2] [µM] | MCC at 72 h [3] [µM] | EC50 (Human betaherpesvirus 5 [5]) [µg/mL] | EC50 (Human betaherpesvirus 5 [6]) [µg/mL] | EC50 (Human betaherpesvirus 5 [7]) [µg/mL] | EC50 (Human betaherpesvirus 5 [8]) [µg/mL] | EC50 (Human betaherpesvirus 5 [9]) [µg/mL] | EC50 (Human betaherpesvirus 5 [10]) [µg/mL] | EC50 (Human betaherpesvirus 5 [11]) [µg/mL] | EC50 (Human betaherpesvirus 5 [12]) [µg/mL] | Activity (Human betaherpesvirus 5 [13])
> 100 | > 100 | Cc1cn([C@@H]2O[C@H](COC(=O)c3ccccc3)[C@@]3(OS(=O)(=O)C=C3NC(=O)NC(=O)c3ccccc3)[C@H]2O)c(=O)n(C)c1=O | > 100 | > 100 | – | – | – | – | – | – | – | – | –
1.1 | 1.3 | Cc1cn([C@@H]2O[C@H](CO[Si](C)(C)C(C)(C)C)[C@@]3(OS(=O)(=O)C=C3NC(=O)NCc3ccccc3)[C@H]2O[Si](C)(C)C(C)(C)C)c(=O)n(C)c1=O | 4.1 | 4 | – | – | – | – | – | – | – | – | –
– | – | Nc1ccn(C[C@@H](CO)OCP(=O)(O)O)c(=O)n1.O.O [CIDOFOVIR] | – | – | 0.59 | 0.79 | 2.2 | 0.1 | 0.62 | 0.069 | 3.1 | 0.49 | –
– | – | Nc1ncnc2c1ncn2C[C@@H](CO)OCP(=O)(O)O | – | – | 2 (≈ 6.6 µM) | 2.3 (≈ 7.59 µM) | 3.3 (≈ 10.9 µM) | 0.11 (≈ 0.363 µM) | 1.2 (≈ 3.96 µM) | 0.081 (≈ 0.267 µM) | 6.2 (≈ 20.4 µM) | 0.91 (≈ 3 µM) | –
2.4 | 11 | Cc1cn([C@@H]2O[C@H](CO[Si](C)(C)C(C)(C)C)[C@@]3(OS(=O)(=O)C=C3NC(=O)NC(=O)c3ccccc3)[C@H]2O[Si](C)(C)C(C)(C)C)c(=O)n(C)c1=O | > 200 | ≥ 80 | – | – | – | – | – | – | – | – | inactive
> 3.2 | > 3.2 | CCOC(=O)CNC(=O)NC1=CS(=O)(=O)O[C@@]12[C@@H](CO[Si](C)(C)C(C)(C)C)O[C@@H](n1cc(C)c(=O)n(C)c1=O)[C@@H]2O[Si](C)(C)C(C)(C)C | 13 | 16 | – | – | – | – | – | – | – | – | –
> 10 | 15 | Cc1cn([C@@H]2O[C@H](CO[Si](C)(C)C(C)(C)C)[C@@]3(OS(=O)(=O)C=C3NC(=O)N(C(=O)Nc3ccccc3)c3ccccc3)[C@H]2O[Si](C)(C)C(C)(C)C)c(=O)n(C)c1=O | 13 | 46 | – | – | – | – | – | – | – | – | –
– | – | Nc1nc2c(ncn2COC(CO)CO)c(=O)[nH]1 [GANCICLOVIR] | – | – | 7.6 (≈ 29.8 µM) | 6 (≈ 23.5 µM) | 4.9 (≈ 19.2 µM) | 1.5 (≈ 5.88 µM) | 6.2 (≈ 24.3 µM) | 0.54 (≈ 2.12 µM) | 9.1 (≈ 35.7 µM) | 9.4 (≈ 36.8 µM) | –
2 | 1.8 | CCNC(=O)NC1=CS(=O)(=O)O[C@@]12[C@@H](CO[Si](C)(C)C(C)(C)C)O[C@@H](n1cc(C)c(=O)n(C)c1=O)[C@@H]2O[Si](C)(C)C(C)(C)C | 10 | ≥ 3.2 | – | – | – | – | – | – | – | – | –
– | – | Nc1nc2c(ncn2COCCO)c(=O)[nH]1 [ACYCLOVIR] | – | – | 4.8 (≈ 21.3 µM) | 7.7 (≈ 34.2 µM) | 12 (≈ 53.3 µM) | 173 (≈ 768 µM) | 22 (≈ 97.7 µM) | 130 (≈ 577 µM) | 7.9 (≈ 35.1 µM) | 91 (≈ 404 µM) | –
> 100 | > 100 | CC(C)(C)[Si](C)(C)OCCC1(CO[Si](C)(C)C(C)(C)C)OS(=O)(=O)C=C1NC(=O)NC(=O)c1ccccc1 (stereo not given) | > 100 | > 100 | – | – | – | – | – | – | – | – | –
> 100 | > 100 | CC(=O)O[C@H]1[C@H](n2cc(C)c(=O)n(C)c2=O)O[C@H](COC(=O)c2ccccc2)[C@@]12OS(=O)(=O)C=C2NC(=O)NC(=O)c1ccccc1 | > 100 | > 100 | – | – | – | – | – | – | – | – | –
> 100 | > 100 | Cc1cn([C@@H]2O[C@H](CO[Si](C)(C)C(C)(C)C)[C@@]3(OS(=O)(=O)C=C3NC(=O)NC(=O)c3ccccc3)[C@H]2O)c(=O)n(C)c1=O | 22 | > 100 | – | – | – | – | – | – | – | – | –
4.2 | 6.3 | Cc1cn([C@@H]2O[C@H](CO[Si](C(C)C)(C(C)C)C(C)C)[C@@]3(OS(=O)(=O)C=C3NC(=O)NC(=O)c3ccccc3)[C@H]2O[Si](C)(C)C(C)(C)C)c(=O)n(C)c1=O | > 100 | ≥ 100 | – | – | – | – | – | – | – | – | –
> 100 | > 100 | Cc1cn([C@@H]2O[C@H](CO)[C@@]3(OS(=O)(=O)C=C3NC(=O)NC(=O)c3ccccc3)[C@H]2O)c(=O)n(C)c1=O | > 50 | 100 | – | – | – | – | – | – | – | – | –
– | – | Nc1ncnc2c1ncn2CCOCP(=O)(O)O [ADEFOVIR] | – | – | 5.8 (≈ 21.2 µM) | 20 (≈ 73.2 µM) | 18 (≈ 65.9 µM) | 128 (≈ 469 µM) | 42 (≈ 154 µM) | 137 (≈ 501 µM) | 9.1 (≈ 33.3 µM) | 90 (≈ 329 µM) | –
– | – | Nc1nc(N)c2ncn(CCOCP(=O)(O)O)c2n1 [PMEDAP] | – | – | 1.6 (≈ 5.55 µM) | 6.7 (≈ 23.2 µM) | 5.2 (≈ 18 µM) | 44 (≈ 153 µM) | 12 (≈ 41.6 µM) | 38 (≈ 132 µM) | 2.8 (≈ 9.72 µM) | 26 (≈ 90.2 µM) | –
> 4 | > 4 | Cc1cn([C@@H]2O[C@H](CO)[C@@]3(OS(=O)(=O)C=C3NC(=O)NC(=O)c3ccccc3)[C@H]2O[Si](C)(C)C(C)(C)C)c(=O)n(C)c1=O | 16 | 20 | – | – | – | – | – | – | – | – | –
2.2 | 2.2 | Cc1cn([C@@H]2O[C@H](COC(=O)c3ccccc3)[C@@]3(OS(=O)(=O)C=C3NC(=O)NC(=O)c3ccccc3)[C@H]2O[Si](C)(C)C(C)(C)C)c(=O)n(C)c1=O | 100 | ≥ 5 | – | – | – | – | – | – | – | – | –
0.38 | ≥ 0.14 | Cc1cn([C@@H]2O[C@H](CO[Si](C)(C)C(C)(C)C)[C@@]3(OS(=O)(=O)C=C3NC(=O)Nc3ccccc3)[C@H]2O[Si](C)(C)C(C)(C)C)c(=O)n(C)c1=O | 1.3 | 1.4 | – | – | – | – | – | – | – | – | –
2.8 | 2.3 | CCOC(=O)NC(=O)NC1=CS(=O)(=O)O[C@@]12[C@@H](CO[Si](C)(C)C(C)(C)C)O[C@@H](n1cc(C)c(=O)n(C)c1=O)[C@@H]2O[Si](C)(C)C(C)(C)C | 14 | 10 | – | – | – | – | – | – | – | – | –
3.9 | 12.1 | Cc1cn([C@@H]2O[C@H](CO[Si](C)(C)C(C)(C)C)[C@@]3(OS(=O)(=O)C=C3NC(=O)NC(=O)c3ccccc3)[C@H]2O[Si](C)(C)C(C)(C)C(C)C)c(=O)n(C)c1=O | ≥ 100 | ≥ 100 | – | – | – | – | – | – | – | – | –
2 | > 3.2 | Cc1cn([C@@H]2O[C@H](CO[Si](C)(C)C(C)(C)C)[C@@]3(OS(=O)(=O)C=C3NC(N)=O)[C@H]2O[Si](C)(C)C(C)(C)C)c(=O)n(C)c1=O | 11 | 16 | – | – | – | – | – | – | – | – | –
> 50 | > 50 | Cc1cn([C@@H]2O[C@H](COCc3ccccc3)[C@@]3(OS(=O)(=O)C=C3NC(=O)NC(=O)c3ccccc3)[C@H]2O[Si](C)(C)C(C)(C)C)c(=O)n(C)c1=O | > 50 | > 50 | – | – | – | – | – | – | – | – | –
> 20 | > 20 | CC(=O)N[C@@H]1O[C@H](CO[Si](C)(C)C(C)(C)C)[C@@]2(OS(=O)(=O)C=C2NC(=O)NC(=O)c2ccccc2)[C@H]1O[Si](C)(C)C(C)(C)C | > 100 | 100 | – | – | – | – | – | – | – | – | –
